Format in all cases: functional
In experiment [1] the test system is Mus musculus. Description: Effective dose to produce anticonvulsant activity using maximal electroshock assay (MES) evaluated in mice after oral administration. The procedure, abridged:
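Mice given oral doses as a suspension in 5% acacia/water. Corneal electroshock (40 mA, 0.1 s, ac). Retest at the time of peak effect with at least four doses, 12 mice per dose. ED50 is for prevention of tonic-extensor convulsions, by Litchfield–Wilcoxon with 95% confidence limits.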

The test system of experiment [2] is Mus musculus. The experiment in a line: Anticonvulsant activity using hexobarbital-induced (100 mg/kg dose was administered intraperitoneally) sleeping time assay evaluated in mice. The procedure, abridged:
(§1)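 Groups of 10 fasted mice dosed orally with test compound in 5% acacia/water; at the previously determined time of peak effect, hexobarbital given ip, solubilized with stoichiometric NaOH. Duration of loss of righting reflex monitored. Mean ± SEM for 10 animals, compared against vehicle controls.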

In experiment [3] the test system is Mus musculus. Description: Time to peak anticonvulsant effect (TPE) evaluated in mice after oral administration. The procedure, abridged: (§2)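 Three groups of mice given a range of oral doses in 5% acacia/water. Challenged by corneal MES (40 mA, 0.1 s, ac) at 0.5, 1, 2, 3 and 4 h posttreatment. Time of peak protection against seizures recorded.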
The subject of experiment [4] is Mus musculus. The experiment in a line: Effective dose to produce anticonvulsant activity using horizontal screen test (HS) evaluated in mice after oral administration. The procedure, abridged: (§3)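 Fasted male CF1 mice (20–25 g), oral suspension in 5% acacia/water. Each mouse placed on a screen, rod rotated 180°, and return to the top within 1 min scored. Peak time found at 0.5–4 h. Retest at that time with at least four doses, 12 mice per dose. ED50 by Litchfield–Wilcoxon with 95% confidence limits.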

For experiment [5], the system named is Mus musculus. The experiment in a line: Anticonvulsant activity using hexobarbital-induced (100 mg/kg dose was administered intraperitoneally)sleeping time assay evaluated in mice. The procedure, abridged:
as §1

The subject of experiment [6] is Mus musculus. Description: Time to peak anticonvulsant effect (TPE) was determined in mice after oral administration. The procedure, abridged:
as §2

Experiment [7] concerns Mus musculus. The experiment in a line: Anticonvulsant activity using hexobarbital-induced (100 mg/kg dose was administered intraperitoneally) sleeping time assay evaluated in mice after oral administration. The procedure, abridged:
as §1

In experiment [8] the test system is Mus musculus. The experiment in a line: Effective dpse to produce anticonvulsant activity using horizontal screen test (HS) evaluated in mice after oral administration. The procedure, abridged:
as §3

A value given as a limit tells only on which side of the number the result lay.

The compound `CC(O)(Cn1ccnc1)c1ccc2c(c1)Cc1ccccc1-2` (centres undefined) came in with an ED50 in the experiment with Mus musculus [1] of 10 mg/kg.
`c1ccc(OCCn2ccnc2)cc1`: the “Hexobarb ST” value with Mus musculus [2] came to 434.2 min. The TPE with Mus musculus [3] was 4 h. In addition, the ED50 in the experiment on Mus musculus [4] is more than 280 mg/kg; in the experiment with Mus musculus [1], 130 mg/kg.
Turning to `Cl.c1ccc(-c2ccccc2OCCCCn2ccnc2)cc1`, the “Hexobarb ST” value with Mus musculus [2] worked out at 124.3 min. The same compound showed a TPE with Mus musculus [3] of 0.5 h. The ED50 is more than 200 mg/kg with Mus musculus [4] and 29.8 mg/kg in the experiment with Mus musculus [1].
With `Cl.c1ccc(-c2ccc(OCCn3ccnc3)cc2)cc1`, the TPE in the experiment with Mus musculus [3] came to 2 h. Besides, the “Hexobarb ST” value with Mus musculus [5] is given as 697.5 min. The figures for the ED50 with Mus musculus [4] and with Mus musculus [1] were more than 400 mg/kg and 44 mg/kg, respectively.
On to `Cl.c1ccc(-c2cccc(OCCn3ccnc3)c2)cc1`, for which the “Hexobarb ST” value in the experiment on Mus musculus [2] stood at 334 min. The compound also registered a TPE in the experiment on Mus musculus [3] of 4 h. The ED50 in the experiment on Mus musculus [4] is more than 200 mg/kg; in the experiment on Mus musculus [1], 20.5 mg/kg.
In the case of `Cl.c1ccc(-c2ccccc2OCCn2ccnc2)cc1`, the TPE in the experiment on Mus musculus [6] was determined as 1 h. The “Hexobarb ST” value in the experiment on Mus musculus [7] was found to be 252.1 min. In addition, the figures for the ED50 with Mus musculus [4] and in the experiment on Mus musculus [1] were 320 mg/kg and 15.5 mg/kg, respectively.
For the compound `Cl.c1ccc(-c2ccccc2OCCCn2ccnc2)cc1`, in the experiment with Mus musculus [2], the “Hexobarb ST” value is listed as 126.7 min. Also, the TPE with Mus musculus [3] came to 1 h. Moreover, the ED50 was more than 280 mg/kg in the experiment on Mus musculus [4] and 21.3 mg/kg in the experiment with Mus musculus [1].
Regarding `O=C(Cn1ccnc1)c1ccc2ccccc2c1` [NAFIMIDONE], in the experiment with Mus musculus [1], it took a dose of 56 mg/kg to reach the 50% effect level (ED50).
In the experiment on Mus musculus [3], `O=C1NC(=O)C(c2ccccc2)(c2ccccc2)N1` [PHENYTOIN] showed a TPE of 1 h. For the same compound, the 50% effective dose (ED50) in the experiment with Mus musculus [8] came to 210 mg/kg; in the experiment on Mus musculus [1] it was 9.4 mg/kg.

The term ED50 denotes the midpoint of the dose-response relation.

For the origin of these results see ChEMBL document CHEMBL1123750, “Imidazole anticonvulsants: structure-activity relationships of [(biphenylyloxy)alkyl]imidazoles” (1987).
